In ChEMBL document CHEMBL1938284, “Synthesis and biological activity of novel organoselenium derivatives targeting multiple kinases and capable of inhibiting cancer progression to metastases” (Eur J Med Chem, 2012) one finds inhibition, Activity and IC50 data, which are given here for four compounds.

In experiment [1] the target is Fibroblast growth factor receptor 1 (Homo sapiens) (UniProt P11362). Briefly: Inhibition of FGFR1 at 1 uM.
The target in experiment [2] is Tyrosine-protein kinase SYK (Homo sapiens) (UniProt P43405). The experiment in a line: Inhibition of SYK at 1 uM.
For experiment [3], the target named is Aurora kinase B (Homo sapiens) (UniProt Q96GD4). The experiment in a line: Inhibition of Aurora B at 1 uM.
A short description of experiment [4]: Antiinvasive activity in human MDA231 cells at 10 uM after 48 hrs by Matrigel matrix assay. It is filed as functional, MDA-MB-231. The method, boiled down: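 Serum-starved MDA-231 cells (30,000) placed with or without compound (10 μM) in the upper compartment of 8-µm Matrigel-coated Boyden chambers. Lower compartment held DMEM 0.2% BSA with 10% serum. Invasion ran 48 h, then invaded cells were fixed, stained and counted under a 40× objective. DMSO normalized to 0% inhibition. Mean ± SD, five experiments.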

In experiment [5] the target is Proto-oncogene tyrosine-protein kinase Src (Homo sapiens) (UniProt P12931). Briefly: Inhibition of SRC at 1 uM.
Sequence of Proto-oncogene tyrosine-protein kinase Src (Homo sapiens) (P12931 2-536 limits assumed): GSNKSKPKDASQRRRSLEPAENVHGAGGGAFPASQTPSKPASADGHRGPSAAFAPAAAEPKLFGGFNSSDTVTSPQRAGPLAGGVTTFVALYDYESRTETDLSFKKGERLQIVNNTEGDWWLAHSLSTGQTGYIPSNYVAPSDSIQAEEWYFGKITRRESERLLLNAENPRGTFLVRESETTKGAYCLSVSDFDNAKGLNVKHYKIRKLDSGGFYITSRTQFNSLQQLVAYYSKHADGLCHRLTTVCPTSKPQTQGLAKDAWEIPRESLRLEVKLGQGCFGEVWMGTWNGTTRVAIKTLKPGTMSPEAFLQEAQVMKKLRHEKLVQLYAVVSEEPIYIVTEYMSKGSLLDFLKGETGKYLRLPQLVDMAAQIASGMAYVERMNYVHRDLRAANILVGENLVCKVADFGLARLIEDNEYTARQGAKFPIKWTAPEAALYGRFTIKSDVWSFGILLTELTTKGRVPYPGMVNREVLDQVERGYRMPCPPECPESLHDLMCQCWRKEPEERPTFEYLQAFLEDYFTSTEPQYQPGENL
The target in experiment [6] is Tyrosine-protein kinase Yes (Homo sapiens) (UniProt P07947). The experiment in a line: Inhibition of YES1 at 1 uM.
Experiment [7] concerns the target Platelet-derived growth factor receptor beta (Homo sapiens) (UniProt P09619). The experiment in a line: Inhibition of PDGFRbeta at 1 uM.
Experiment [8] has as its target Cyclin-dependent kinase 1/cyclin B1 (Homo sapiens) (UniProt P06493+P14635). Briefly: Inhibition of CDK1/cyclin B at 1 uM. It is filed as protein-complex assay.
The subject of experiment [9] is MDA-MB-231. The experiment in a line: Inhibition of free radical generation in human MDA231 cells by CM-H2DCFDA based fluorometric analysis. It is filed as functional, cell-based.
In experiment [10] the target is Epidermal growth factor receptor (Homo sapiens) (UniProt P00533). Briefly: Inhibition of EGFR at 1 uM.
Sequence of Epidermal growth factor receptor (Homo sapiens) (P00533 whole entry): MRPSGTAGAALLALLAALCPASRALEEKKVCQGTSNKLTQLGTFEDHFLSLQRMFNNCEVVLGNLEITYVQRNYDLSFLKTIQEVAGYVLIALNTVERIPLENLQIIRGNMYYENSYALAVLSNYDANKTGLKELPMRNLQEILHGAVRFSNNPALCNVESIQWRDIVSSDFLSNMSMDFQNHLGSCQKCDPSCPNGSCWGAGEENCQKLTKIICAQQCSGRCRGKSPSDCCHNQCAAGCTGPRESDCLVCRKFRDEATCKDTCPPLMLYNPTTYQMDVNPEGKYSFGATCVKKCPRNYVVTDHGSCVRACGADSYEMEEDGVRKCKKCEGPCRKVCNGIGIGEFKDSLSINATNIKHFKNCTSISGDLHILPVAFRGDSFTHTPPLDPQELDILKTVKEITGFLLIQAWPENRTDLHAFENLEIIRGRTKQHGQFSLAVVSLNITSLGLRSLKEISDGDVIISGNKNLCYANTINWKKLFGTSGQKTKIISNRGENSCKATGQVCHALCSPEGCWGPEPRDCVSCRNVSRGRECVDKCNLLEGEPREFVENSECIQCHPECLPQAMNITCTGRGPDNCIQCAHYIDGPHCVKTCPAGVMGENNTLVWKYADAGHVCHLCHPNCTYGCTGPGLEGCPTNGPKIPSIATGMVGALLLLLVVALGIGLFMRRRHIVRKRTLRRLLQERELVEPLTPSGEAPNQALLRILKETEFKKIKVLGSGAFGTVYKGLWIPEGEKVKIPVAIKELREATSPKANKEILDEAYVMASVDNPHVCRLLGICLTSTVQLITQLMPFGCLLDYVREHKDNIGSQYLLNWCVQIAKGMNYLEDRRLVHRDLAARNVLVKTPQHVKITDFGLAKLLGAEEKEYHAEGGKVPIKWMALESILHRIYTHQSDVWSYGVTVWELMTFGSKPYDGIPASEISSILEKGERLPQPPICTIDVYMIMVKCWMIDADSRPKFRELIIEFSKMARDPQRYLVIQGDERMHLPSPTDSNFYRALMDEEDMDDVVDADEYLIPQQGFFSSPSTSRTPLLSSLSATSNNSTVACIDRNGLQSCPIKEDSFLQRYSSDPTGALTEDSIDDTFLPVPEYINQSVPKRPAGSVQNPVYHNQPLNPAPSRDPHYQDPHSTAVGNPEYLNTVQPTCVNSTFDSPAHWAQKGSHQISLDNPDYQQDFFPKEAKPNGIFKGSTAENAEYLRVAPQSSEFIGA
Experiment [11] can be described thus: […] in human MDA231 cells assessed as inhibition of cell migration at 10 uM after 12 to 24 hrs by wound healing migration assay relative to control. It is filed as functional. As to conditions: MDA-MB-231. The method, boiled down: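 MDA-231 cells grown on coverslips for 24 h, wounded by scraping with a micropipette tip, washed, then incubated in fresh medium at 37 °C with or without compound (10 μM final). Wound areas photographed at 12 and 24 h, remaining area measured, DMSO control set to 0% inhibition. Mean ± SD of five independent experiments.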

The target in experiment [12] is Epithelial discoidin domain-containing receptor 1 (Homo sapiens) (UniProt Q08345). The experiment in a line: Inhibition of DDR1 at 1 uM.
Sequence of Epithelial discoidin domain-containing receptor 1 (Homo sapiens) (Q08345 whole entry, the tested form may be a part): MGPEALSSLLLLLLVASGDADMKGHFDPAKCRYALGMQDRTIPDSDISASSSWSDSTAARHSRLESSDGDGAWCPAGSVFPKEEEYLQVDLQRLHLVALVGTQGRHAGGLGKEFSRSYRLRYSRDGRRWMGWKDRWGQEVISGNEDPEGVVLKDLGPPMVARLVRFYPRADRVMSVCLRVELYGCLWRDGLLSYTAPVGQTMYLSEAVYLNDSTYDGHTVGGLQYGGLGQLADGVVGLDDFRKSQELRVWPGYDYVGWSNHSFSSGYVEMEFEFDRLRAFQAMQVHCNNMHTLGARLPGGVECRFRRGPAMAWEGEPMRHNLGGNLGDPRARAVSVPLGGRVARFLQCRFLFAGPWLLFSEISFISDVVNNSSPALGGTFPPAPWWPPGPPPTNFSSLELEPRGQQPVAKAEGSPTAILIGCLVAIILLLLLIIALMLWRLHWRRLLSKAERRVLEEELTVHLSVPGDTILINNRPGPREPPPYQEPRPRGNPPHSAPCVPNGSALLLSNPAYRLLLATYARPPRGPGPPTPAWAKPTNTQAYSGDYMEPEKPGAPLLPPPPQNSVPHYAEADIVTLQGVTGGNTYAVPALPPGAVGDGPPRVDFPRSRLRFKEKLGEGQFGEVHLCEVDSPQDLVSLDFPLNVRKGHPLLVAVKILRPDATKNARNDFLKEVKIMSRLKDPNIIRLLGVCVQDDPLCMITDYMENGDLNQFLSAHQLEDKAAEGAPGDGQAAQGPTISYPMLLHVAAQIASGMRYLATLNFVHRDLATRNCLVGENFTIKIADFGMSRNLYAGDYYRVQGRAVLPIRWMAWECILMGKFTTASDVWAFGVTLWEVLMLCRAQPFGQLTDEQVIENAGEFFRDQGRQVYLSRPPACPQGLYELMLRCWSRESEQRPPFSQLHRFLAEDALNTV
Experiment [13] has as its system MDA231. The experiment in a line: Inhibition of lipoxygenase in human MDA231 cells. It is filed as cell-based.
Experiment [14] has as its target Hepatocyte growth factor receptor (Homo sapiens) (UniProt P08581). Briefly: Inhibition of MET at 1 uM.
In experiment [15] the target is T1, Mitogen-activated protein kinase 12 (Homo sapiens) (UniProt P53778).
T1 sequence (whole entry): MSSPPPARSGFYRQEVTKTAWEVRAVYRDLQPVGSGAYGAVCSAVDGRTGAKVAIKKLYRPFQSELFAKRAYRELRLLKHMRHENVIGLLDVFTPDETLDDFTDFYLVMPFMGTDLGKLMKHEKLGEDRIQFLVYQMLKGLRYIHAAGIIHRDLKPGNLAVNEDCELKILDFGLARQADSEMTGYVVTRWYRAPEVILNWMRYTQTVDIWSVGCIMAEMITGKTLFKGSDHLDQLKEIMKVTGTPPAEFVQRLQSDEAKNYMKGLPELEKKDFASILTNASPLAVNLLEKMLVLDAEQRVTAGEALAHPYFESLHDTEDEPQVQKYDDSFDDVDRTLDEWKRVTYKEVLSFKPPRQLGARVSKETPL
The experiment in a line: Inhibition of p38-gamma at 1 uM.

For experiment [16], the target named is Tyrosine-protein kinase receptor Tie-1 (Homo sapiens) (UniProt P35590). The experiment in a line: Inhibition of TIE1 at 1 uM.
Experiment [17] addresses Tyrosine-protein kinase Fyn (Homo sapiens) (UniProt P06241). Briefly: Inhibition of FYN at 1 uM.
Experiment [18] has as its target Tyrosine-protein kinase ABL1 (Homo sapiens) (UniProt P00519). The experiment in a line: Inhibition of ABL1 at 1 uM.
Experiment [19] concerns the target Serine/threonine-protein kinase pim-1 (Homo sapiens) (UniProt P11309). The experiment in a line: Inhibition of PIM1 at 1 uM.
Experiment [20] has as its target Ribosomal protein S6 kinase alpha-4 (Homo sapiens) (UniProt O75676). Briefly: Inhibition of RPS6KA4 at 1 uM.
Experiment [21] has as its target T2, Ephrin type-A receptor 1 (Homo sapiens) (UniProt P21709).
T2 sequence (whole entry): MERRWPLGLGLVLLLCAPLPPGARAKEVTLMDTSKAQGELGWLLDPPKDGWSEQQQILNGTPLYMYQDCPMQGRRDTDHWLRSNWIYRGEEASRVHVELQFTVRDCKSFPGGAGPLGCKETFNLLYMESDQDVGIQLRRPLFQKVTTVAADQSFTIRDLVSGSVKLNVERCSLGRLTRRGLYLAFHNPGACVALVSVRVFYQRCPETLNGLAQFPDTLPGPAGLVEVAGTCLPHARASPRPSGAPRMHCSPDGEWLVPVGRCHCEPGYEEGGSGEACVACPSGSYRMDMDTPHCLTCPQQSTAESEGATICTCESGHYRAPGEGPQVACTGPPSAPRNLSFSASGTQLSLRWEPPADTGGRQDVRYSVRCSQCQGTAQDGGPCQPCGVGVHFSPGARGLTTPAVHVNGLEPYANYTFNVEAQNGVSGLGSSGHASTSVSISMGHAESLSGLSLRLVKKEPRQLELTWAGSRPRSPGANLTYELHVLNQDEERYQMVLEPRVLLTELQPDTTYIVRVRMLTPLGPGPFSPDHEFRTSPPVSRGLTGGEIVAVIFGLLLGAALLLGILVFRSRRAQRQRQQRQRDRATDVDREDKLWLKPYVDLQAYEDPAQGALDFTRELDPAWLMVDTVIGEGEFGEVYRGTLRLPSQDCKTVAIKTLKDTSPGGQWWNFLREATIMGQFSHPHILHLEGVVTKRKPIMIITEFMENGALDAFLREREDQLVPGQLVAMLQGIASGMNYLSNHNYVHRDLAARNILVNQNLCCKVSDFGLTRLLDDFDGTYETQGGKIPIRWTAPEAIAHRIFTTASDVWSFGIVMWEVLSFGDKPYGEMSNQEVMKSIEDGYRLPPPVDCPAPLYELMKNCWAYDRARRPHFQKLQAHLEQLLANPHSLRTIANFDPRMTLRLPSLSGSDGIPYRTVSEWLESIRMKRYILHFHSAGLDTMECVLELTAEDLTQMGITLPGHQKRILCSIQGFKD
The experiment in a line: Inhibition of EPHA1 at 1 uM.

Experiment [22] has as its target Insulin-like growth factor 1 receptor (Homo sapiens) (UniProt P08069). The experiment in a line: Inhibition of IGF1R at 1 uM.
Experiment [23] has as its system MDA-MB-231. The experiment in a line: Cytotoxicity against human MDA231 cells at 10 uM. It is filed as functional, cell-based.
Experiment [24] is described as follows: Antiproliferative activity against human MDA231 cells after 72 hrs by MTT assay. The format is functional, cell-based. As to conditions: MDA-MB-231, 72 h. The method, boiled down:
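MTT read-out on MDA-231 cells. 1×10^3 exponentially growing cells seeded and incubated 24, 48 and 72 h. Medium replaced with 1 mg/mL MTT for 3–4 h at 37 °C.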

Calls of active or inactive are those of the source. The calls are words filed in the database; no cut-off is given here.

Sequence of Platelet-derived growth factor receptor beta (Homo sapiens) (P09619 whole entry): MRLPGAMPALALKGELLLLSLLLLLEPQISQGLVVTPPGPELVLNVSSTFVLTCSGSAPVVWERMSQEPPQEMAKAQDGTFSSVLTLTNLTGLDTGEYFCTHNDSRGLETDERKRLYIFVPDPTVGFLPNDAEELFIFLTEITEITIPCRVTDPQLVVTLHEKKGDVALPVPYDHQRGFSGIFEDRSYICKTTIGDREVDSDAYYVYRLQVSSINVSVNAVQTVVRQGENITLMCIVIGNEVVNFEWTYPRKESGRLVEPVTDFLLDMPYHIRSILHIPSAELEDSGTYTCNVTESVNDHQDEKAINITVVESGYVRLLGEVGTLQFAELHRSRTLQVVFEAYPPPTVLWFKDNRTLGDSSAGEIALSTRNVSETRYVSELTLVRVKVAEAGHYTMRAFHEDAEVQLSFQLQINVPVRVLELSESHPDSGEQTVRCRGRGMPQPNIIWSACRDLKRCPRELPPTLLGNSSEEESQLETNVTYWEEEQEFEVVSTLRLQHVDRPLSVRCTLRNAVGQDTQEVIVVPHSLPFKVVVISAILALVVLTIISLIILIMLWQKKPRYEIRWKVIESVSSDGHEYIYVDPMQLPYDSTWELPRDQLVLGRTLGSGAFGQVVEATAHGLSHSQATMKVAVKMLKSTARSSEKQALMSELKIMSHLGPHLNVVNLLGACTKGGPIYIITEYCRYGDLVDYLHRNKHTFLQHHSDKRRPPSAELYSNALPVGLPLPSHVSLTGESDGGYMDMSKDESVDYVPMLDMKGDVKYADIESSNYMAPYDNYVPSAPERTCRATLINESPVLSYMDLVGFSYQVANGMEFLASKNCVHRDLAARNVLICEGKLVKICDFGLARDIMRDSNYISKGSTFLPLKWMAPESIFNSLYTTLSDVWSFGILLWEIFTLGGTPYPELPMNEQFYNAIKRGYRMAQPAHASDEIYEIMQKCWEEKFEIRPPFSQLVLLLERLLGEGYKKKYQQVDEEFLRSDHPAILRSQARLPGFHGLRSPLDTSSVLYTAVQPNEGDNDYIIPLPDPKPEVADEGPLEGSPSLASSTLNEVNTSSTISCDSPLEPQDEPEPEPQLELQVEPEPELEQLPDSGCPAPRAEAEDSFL
Sequence of Insulin-like growth factor 1 receptor (Homo sapiens) (P08069 31-736 limits assumed): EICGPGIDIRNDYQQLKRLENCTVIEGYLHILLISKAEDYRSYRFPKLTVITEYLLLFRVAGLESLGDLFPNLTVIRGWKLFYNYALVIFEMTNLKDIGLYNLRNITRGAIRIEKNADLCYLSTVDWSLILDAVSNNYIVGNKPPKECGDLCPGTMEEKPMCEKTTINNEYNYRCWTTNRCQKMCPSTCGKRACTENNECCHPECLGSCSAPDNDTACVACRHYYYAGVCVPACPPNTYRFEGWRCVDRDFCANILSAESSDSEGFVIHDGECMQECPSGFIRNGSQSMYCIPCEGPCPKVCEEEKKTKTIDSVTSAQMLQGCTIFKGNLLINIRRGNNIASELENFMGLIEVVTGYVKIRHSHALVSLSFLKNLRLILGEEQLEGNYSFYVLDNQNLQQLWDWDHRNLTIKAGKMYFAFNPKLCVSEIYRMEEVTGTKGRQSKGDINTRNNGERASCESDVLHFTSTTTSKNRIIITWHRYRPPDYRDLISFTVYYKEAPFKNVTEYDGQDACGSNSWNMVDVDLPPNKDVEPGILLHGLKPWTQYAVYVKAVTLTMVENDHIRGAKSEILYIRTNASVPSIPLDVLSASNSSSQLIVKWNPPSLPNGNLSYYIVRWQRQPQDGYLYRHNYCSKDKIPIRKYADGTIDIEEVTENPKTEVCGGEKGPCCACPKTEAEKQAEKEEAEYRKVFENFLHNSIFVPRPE
Sequence of Insulin-like growth factor 1 receptor (Homo sapiens) (P08069 741-1367 limits assumed): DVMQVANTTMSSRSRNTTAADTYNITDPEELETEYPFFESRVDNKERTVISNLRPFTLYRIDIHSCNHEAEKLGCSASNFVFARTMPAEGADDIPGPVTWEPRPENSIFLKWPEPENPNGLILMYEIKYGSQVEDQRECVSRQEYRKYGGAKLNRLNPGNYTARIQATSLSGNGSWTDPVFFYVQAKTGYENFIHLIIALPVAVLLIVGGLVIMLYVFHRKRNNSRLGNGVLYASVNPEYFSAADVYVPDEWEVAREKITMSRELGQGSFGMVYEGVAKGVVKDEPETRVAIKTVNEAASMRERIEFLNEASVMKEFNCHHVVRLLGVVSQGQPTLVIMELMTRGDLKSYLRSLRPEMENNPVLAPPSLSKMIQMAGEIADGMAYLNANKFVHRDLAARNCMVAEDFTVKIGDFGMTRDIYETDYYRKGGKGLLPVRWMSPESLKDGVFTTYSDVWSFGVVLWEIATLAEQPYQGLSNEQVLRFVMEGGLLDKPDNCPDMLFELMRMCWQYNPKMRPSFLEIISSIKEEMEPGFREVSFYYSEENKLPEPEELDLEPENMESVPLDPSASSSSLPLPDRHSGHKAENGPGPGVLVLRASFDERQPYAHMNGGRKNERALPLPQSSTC

Regarding `CC(=O)OC[C@H]1O[C@@H](O[C@H]2[C@H](OC(C)=O)[C@@H](OC(C)=O)[C@H](n3[se]c4ccccc4c3=O)O[C@@H]2COC(C)=O)[C@H](OC(C)=O)[C@@H](OC(C)=O)[C@H]1OC(C)=O`, the inhibition in experiment [1], in experiment [2], in experiment [3], in experiment [5], in experiment [6] and in experiment [7] was 0% in each case. The inhibition in experiment [8], in experiment [10], in experiment [12], in experiment [14], in experiment [15] and in experiment [16] was 0% throughout. Moreover, the inhibition in experiment [17] came to 0%; in [18], 0%; in experiment [19], 0%; in experiment [20], 0%; in [21], 0%; in experiment [22], 1%. This compound gave an Activity in experiment [4] of 50%. Further, the inhibition result in experiment [9] and in experiment [13] was “inactive” each time. Also, the inhibition at 10 µM in experiment [11] came to 50%. The outcome in experiment [23] was inactive.
With `CC(=O)OC[C@H]1O[C@@H](NC(=O)CCCn2[se]c3ccccc3c2=O)[C@H](OC(C)=O)[C@@H](OC(C)=O)[C@@H]1OC(C)=O`, the inhibition in [1], in experiment [2], in experiment [3], in [5], in [6] and in [7] was 0% throughout. Moreover, the inhibition in experiment [8], in experiment [10], in [12], in experiment [14], in experiment [15] and in experiment [16] was 0% in each case. The inhibition in experiment [17], in experiment [18], in experiment [19], in experiment [20], in experiment [21] and in experiment [22] was 0% in each case. Also, the Activity in [4] came out at 50%. The inhibition entry in experiment [9] and in experiment [13] was “inactive” each time. For the same compound, the inhibition at 10 µM in experiment [11] was 50%. This compound also gave a half-maximal inhibitory concentration (IC50) in [24] of 18.9 µM. Further, the result in experiment [23] was inactive.
Take `O=c1c2ccccc2[se]n1-c1ccccc1` [EBSELEN]: the inhibition in [1], in experiment [2], in experiment [3], in experiment [5], in experiment [6] and in experiment [7] was 0% throughout. Besides, the inhibition in experiment [8], in [10], in experiment [12], in experiment [14], in experiment [15] and in [16] was 0% each time. The inhibition in [17], in experiment [18], in [19], in [20], in experiment [21] and in experiment [22] was 0% each time. In addition, half-maximal inhibition in experiment [24] (IC50) was put at 42.3 µM.
On to `O=C(CCCn1[se]c2ccccc2c1=O)N[C@@H]1O[C@H](CO)[C@@H](O)[C@H](O)[C@H]1O`, for which the inhibition in [1], in experiment [2], in experiment [3], in experiment [5], in [6] and in [7] was 0% throughout. Moreover, the inhibition in [8], in experiment [10], in [12], in experiment [14], in experiment [15] and in experiment [16] was 0% each time. Further, the inhibition in [17], in experiment [18], in [19], in experiment [20], in [21] and in experiment [22] was 0% throughout. Besides, in [4], the Activity stood at 50%. Also, the inhibition entry in experiment [9] and in [13] was “inactive” throughout. For the same compound, the inhibition at 10 µM in experiment [11] was determined as 50%. In experiment [24], this compound displayed an IC50 of 20.4 µM. Further, the result in experiment [23] was inactive.
